# Rtt109 Vps75 – inhibitors of C. albicans Rtt109/Vps75 HAT, primary screen, biochemical, ThioGlo CoA-SH fluorescence, plate reader; Histone acetyltransferase RTT109 (Candida albicans (strain SC5314 / ATCC MYA-2876)), …; purified Rtt109/Vps75, 4 h; inhibition, % at 34.9 µM; 0.16% of 330,000 active; AID 540336, 2011;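 active = inhibition of at least 50% in every replicate; inconclusive = best replicate reaches 50% inhibition but some replicates fall short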
# Target sequence (Q5AAJ8 whole entry, looked up): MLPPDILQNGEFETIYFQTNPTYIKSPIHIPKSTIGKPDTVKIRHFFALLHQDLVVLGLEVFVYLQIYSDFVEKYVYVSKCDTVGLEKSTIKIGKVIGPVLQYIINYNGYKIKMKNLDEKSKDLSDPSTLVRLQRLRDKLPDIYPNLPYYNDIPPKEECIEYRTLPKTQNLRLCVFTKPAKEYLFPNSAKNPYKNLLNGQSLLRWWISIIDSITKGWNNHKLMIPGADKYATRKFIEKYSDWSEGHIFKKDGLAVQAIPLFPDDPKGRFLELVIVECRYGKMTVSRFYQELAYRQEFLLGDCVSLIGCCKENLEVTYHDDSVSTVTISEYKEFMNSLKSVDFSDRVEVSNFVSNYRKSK
# GRIN3A LBD mod – binders of NR3A ligand-binding domain, primary screen, biophysical, differential scanning fluorimetry, uHTS | Glutamate receptor ionotropic, NMDA 3A (GRIN3A) ligand-binding domain | 2.5% of 340,000 active | Tm shift relative to glycine control, % at 25 µM | AID 1259313, 2017 | NR3A LBD differential scanning fluorimetry, Tm shift; 0% = protein alone, 100% = glycine-bound protein;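 active = melting temperature shift of at least 10% of the positive control shift, at one fixed dose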
# JMJD2C inh – inhibitors of GASC-1 histone demethylase, primary screen, biochemical, fluorescence, DELFIA europium. Lysine-specific demethylase 4C (Homo sapiens), Q9H3R0. GST-JMJD2C(1-420) H3K9me3 demethylation. inhibition, % at 2.35 µM. 0.069% of 330,000 active. AID 2099, 2009;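 active = more than half of a compound's replicate wells show inhibition beyond 50%, single wells judged on their own value; inconclusive = some, but no more than half, of replicates pass 50% inhibition; inactive = no replicate passes 50% inhibition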;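 also: signal counts dimethyl H3K9 product captured on neutravidin plate; 0% = median of DMSO wells and 100% = 0.3 times that DMSO median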
# T cell modulator – modulators of CD8 T cell-vesicle binding, primary screen, mouse 2C CD8+ T cells, flow cytometry | 0.068% of 330,000 active | AID 2052, 2009 | response (vesicle binding), % at 7 µM | 2C CD8+ T cell-vesicle binding; active compounds read low;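 active = response, share of CD8 T cells binding vesicles, and their 90th percentile fluorescence all below set limits, cut at about 80% in these data, passing the limit was not always enough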;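 also: values below 100% mean blocked vesicle binding to the CD8+ T cells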
#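 incubation = binding step 1.5 h, 37 °C, antibody labelling 20 min, ice | test system = 2C mouse CD8+ T cells | read-out basis = percent CD8+ FL2 mean versus row control | controls = Peptide-free naked vesicles (low) and QL9 vesicles with 0.7% DMSO vehicle (high) | detection = flow cytometry of vesicle-bound cells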
# * hit, by the source's call; i = inactive; u = inconclusive; x = not tested or not shown. An excerpt weighted towards active compounds, which were near 2.8% of everything screened.
SMILES,Rtt109 Vps75,GRIN3A LBD mod,JMJD2C inh,T cell modulator
CC(C)c1ccc(NC(=O)COC(=O)CSc2nnc(N)s2)cc1,-13.1,13.0*,0.4,268.2
COC(=O)[C@@]1(Cc2ccc(F)cc2)[C@H]2c3cc(C(=O)N4CCCC4)n(CCCNc4ncc(C(F)(F)F)cc4Cl)c3C[C@H]2CN1C(=O)c1ccccc1,-17.6,-0.7,4.1,i
COc1ccc(S(=O)(=O)Nc2cccc(S(=O)(=O)N(C)C)c2)cc1[N+](=O)[O-],9.0,-3.5,x,x
CCCCOc1cccc(-c2cc(C(=O)NNC(=S)NCC)c3ccccc3n2)c1,6.7,11.3*,6.7,331.3
Cc1nnn(-c2nonc2N)c1C(=O)N/N=C/c1cccc2ccccc12,-2.7,33.1*,-1.3,358.1
COc1ccc(CN2C[C@H]3CCCN3c3cc(Br)ccc3S2(=O)=O)cc1,0.0,18.1*,x,x
O=C(CSc1nnc2c(n1)[nH]c1ccc(S(=O)(=O)N3CCOCC3)cc12)Nc1ccc(F)c(F)c1,-2.6,35.4*,-15.3,334.5
N#Cc1ccsc1NC(=O)CCN1C(=O)C2CCCCC2C1=O (stereo not given),1.5,0.6,-2.4,345.3
CC1Sc2ccc(S(=O)(=O)CCC(=O)NC3CCCC(C)C3C)cc2NC1=O (stereo not given),-1.2,6.6,4.6,306.6
Cc1ccccc1Nc1nc(-c2ccccc2)c(C(=O)Nc2cccnc2)s1,8.7,-24.1,0.4,472.7
O=c1c(-c2c(O)cc(O)c3c(=O)cc(-c4ccc(O)cc4)oc23)c(-c2ccc(O)cc2)oc2cc(O)cc(O)c12,14.0,26.6*,x,352.2
COc1ccc(OCCCC(=O)OCC(=O)N2CCN(S(=O)(=O)c3ccc(C)cc3C)CC2)cc1,1.2,1.9,x,x
O=[N+]([O-])c1cccc(-c2nc3ccc([N+](=O)[O-])cc3[nH]2)c1,6.3,-2.1,3.6,218.6
CCN(C(=O)COC(=O)c1cc2c(s1)CCC(C)C2)c1c(N)n(Cc2ccccc2)c(=O)[nH]c1=O (stereo not given),2.3,-2.9,x,x
COc1ccc(OC)c(NC(=O)CCCSc2ccccc2)c1,-4.9,-2.4,-12.8,145.9
Cc1cc(C)cc(N(CC(=O)Nc2ccc(-c3nc4ccc(C)cc4s3)cc2)S(C)(=O)=O)c1,-0.5,25.9*,-4.8,227.1
COC(=O)C1=C(C)N(CCc2ccccc2)C(=O)/C1=C\c1ccco1,3.7,19.2*,4.4,313.3
Cc1ccc(C(=O)NC(=S)Nc2ccc(NC(=O)c3cccs3)cc2)cc1[N+](=O)[O-],-2.2,30.7*,8.0,154.9
COc1ccc(/C=N/NS(=O)(=O)c2ccc(C)cc2)cc1OC(=O)c1ccccc1,-7.0,10.3*,2.9,573.8
CCCN1CCC(NCc2cn(C)nc2-c2ccc(Oc3ccccc3)cc2)CC1,14.9,-1.0,-9.0,600.6
O=C(Nc1cccc(S(=O)(=O)Nc2ccc(Cl)cc2)c1)c1cc2c(s1)CCCC2,-1.0,32.2*,8.7,393.7
Cc1ccc2nc(-c3ccc(NC(=O)CN(c4ccccc4C)S(C)(=O)=O)cc3)sc2c1,11.4,15.0*,-0.6,358.5
O=C(NCc1ccccn1)c1ccco1,-3.7,-1.1,3.8,283.9
CCN1C(=O)c2ccc(C(=O)Nc3cccc(C(=O)O)c3)cc2C1=O,x,1.4,1.6,216.3
O=C(c1ccccc1)N1CCN(C(=O)c2ccccc2)c2ccccc21,8.5,-0.6,x,x
SMILES,Rtt109 Vps75,GRIN3A LBD mod,JMJD2C inh,T cell modulator
Cc1cnc(NC(=O)c2cc3c(s2)CCCC3)s1,-4.3,22.8*,-0.6,232.3
CS(=O)(=O)c1cccc(C(=O)Nc2ccc(-c3nc4ccccc4[nH]3)cc2)c1,-1.4,31.5*,-17.4,208.9
O=C(CN1C(=O)c2cccc3cccc1c23)NCC1CCCO1 (stereo not given),0.4,15.6*,-11.6,182.1
O=C(Nc1ccc(-c2nc3ccccc3o2)cc1)c1ccc(N2C(=O)C3C4C=CC(C4)C3C2=O)cc1 (stereo not given),-4.7,18.4*,0.3,247.8
CC(C(=O)Nc1ccccc1Br)c1ccc([N+](=O)[O-])cc1 (stereo not given),12.8,0.1,-4.8,290.8
CCOC(=O)C1CCN(c2nc(N)c3c(N)nc(SCC(=O)O)cc3c2C#N)CC1,68.3*,-0.1,u,x
COc1ccc(C(=O)NCc2nnc(SCC(=O)NCc3ccc(F)cc3)o2)cc1,23.7,11.2*,12.3,220.2
CC(C)c1ccc(NC(=O)COC(=O)C2CC3C=CC2C3)cc1 (stereo not given),2.2,-3.1,-4.2,945.3
CCNC(=S)NNC(=O)c1cc(-c2cccc(OCC)c2)nc2ccccc12,1.5,-6.9,u,452.9
O=C(NC(Cc1ccccc1)C(=O)O)/C(=C/c1ccccc1)NC(=O)c1ccccc1 (stereo not given),-0.9,13.7*,1.5,147.2
Cc1cccc(C(=O)NCC(=O)OCc2nc(N)nc(Nc3ccccc3C)n2)c1,6.6,1.2,-8.0,206.1
N=C(N)c1ccc(N=Nc2c(O)ccc3c2[nH]c2ccccc23)cc1,2.2,29.1*,x,x

# Screening data (PubChem BioAssay)
